Results of several laboratories.
Each line is one published result; the experiments were not run side by side.
Target: Ephrin type-A receptor 2 (EPHA2, Homo sapiens, UniProt P29317)

CCCCC(=O)Nc1ccc(-c2ccc3ncn(CCC)c(=O)c3c2)cn1  remaining binding (binding; competition with immobilised ligand; 0.5 µM): 100%
C1=C/COCc2cc(ccc2OCCN2CCCC2)Nc2nccc(n2)-c2cccc(c2)COC/1  remaining binding (binding; 0.1 µM): 100%
Cc1cc(O)c(-c2ccc([C@@H](C)CN(C)C)cc2)c2c1[nH]c(=O)c1sccc12  inhibition (cell-free assay; inhibitor; 0.1 µM): -2.28%
C=CC(=O)N1CCC[C@@H](n2nc(-c3ccc(Oc4ccccc4)cc3)c3c(N)ncnc32)C1  inhibition (enzyme activity; inhibitor; 1 µM): 4%
COc1ccc2oc(-c3ccc4nc(N)oc4c3)c/c(=N\c3ccccc3NC(=O)CCN)c2c1  remaining binding (binding; 1 µM): 99%
Cc1ccc(NC(=O)c2ccnc(C(F)(F)F)c2)cc1-c1cc(OCCO)nc(N2CCOCC2)c1  remaining binding (binding; competition with immobilised ligand; 1 µM): 63%
C#Cc1cnc(Nc2ccnc(CO)c2)nc1Nc1ccccc1S(C)(=O)=NC#N (stereo not shown)  remaining signal (cell-free assay; 1 µM): 70%
N#Cc1ccc(NC(=O)Nc2ccccc2)cc1  remaining binding (cell-free assay; competition with immobilised ligand; 25 µM): 100%
COc1ccc2[nH]c3c4[nH]c5ccc(OC)cc5c4c4c(c3c2c1)C(=O)NC4=O  remaining binding (binding; competition with immobilised ligand; 1 µM): 85%
C=CC(=O)N1CCC([C@@H]2CCNc3c(C(N)=O)c(-c4ccc(Oc5ccccc5)cc4)nn32)CC1  inhibition (cell-free assay; 1 µM): 10%
